ChEMBL document CHEMBL1124915, “Inhibitors of human renin. Cyclic peptide analogues containing a D-Phe-Lys-D-Trp sequence” (J Med Chem, 1990)

Biological target: T1, Renin (Homo sapiens) (UniProt P00797)
T1 sequence (whole entry): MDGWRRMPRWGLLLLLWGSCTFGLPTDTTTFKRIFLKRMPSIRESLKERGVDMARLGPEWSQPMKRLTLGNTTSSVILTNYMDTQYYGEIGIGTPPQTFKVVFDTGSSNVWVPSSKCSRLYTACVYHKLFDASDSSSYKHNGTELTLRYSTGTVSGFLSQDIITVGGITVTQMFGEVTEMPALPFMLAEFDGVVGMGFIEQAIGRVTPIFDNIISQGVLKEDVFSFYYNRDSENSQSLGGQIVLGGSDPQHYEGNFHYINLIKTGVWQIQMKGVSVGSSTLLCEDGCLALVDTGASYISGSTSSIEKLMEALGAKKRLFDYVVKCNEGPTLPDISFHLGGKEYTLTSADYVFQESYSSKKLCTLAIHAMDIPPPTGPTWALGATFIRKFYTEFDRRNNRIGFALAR
Test: Percent inhibition against human renin at the concentration of 1 uM

Row | SMILES | inhibition [%]
1 | CC(C)CCNC(=O)C(Cc1c[nH]c2ccccc12)NC(=O)[C@H](CCCCN)N1C(=O)CN[C@H](CC(C)C)C(=O)N[C@@H](Cc2ccccc2)C1=O (stereo in doubt) | 10

Biological target: T1, Renin (Homo sapiens)
Test: Percent inhibition against human renin at the concentration of 100 uM
Outline: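 Each compound was tested twice at 100 µM against partially purified human renal renin with human plasma angiotensinogen in pH 7.0 phosphate buffer with protease inhibitors and 1% DMSO, for 120 min at 30 °C. Angiotensin I generation was quantified by radioimmunoassay and expressed as percent inhibition of the vehicle control rate.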

Row | SMILES | inhibition [%]
2 | CC(C)CCNC(=O)C(Cc1c[nH]c2ccccc12)NC(=O)[C@H](CCCCN)N1C(=O)[C@H](Cc2ccccc2)NC(=O)CN[C@H](Cc2ccccc2)C1=O (stereo in doubt) | 57
3 | CC[C@H](C)[C@@H]1NCC(=O)N([C@@H](CCCCN)C(=O)NC(Cc2c[nH]c3ccccc23)C(=O)NCCC(C)C)C(=O)[C@H](Cc2ccccc2)NC1=O (stereo in doubt) | 84
4 | CC(C)CCNC(=O)C(Cc1c[nH]c2ccccc12)NC(=O)[C@H](CCCCN)N1C(=O)CN[C@H](CC(C)C)C(=O)N[C@@H](Cc2ccccc2)C1=O (stereo in doubt) | 88
5 | CCC(C)CNC(=O)C(Cc1c[nH]c2ccccc12)NC(=O)[C@H](CCCCN)N1C(=O)CC(C)(C)CC(=O)N[C@@H](Cc2ccccc2)C1=O (stereo in doubt) | 63
6 | CC(C)CCNC(=O)C(Cc1c[nH]c2ccccc12)NC(=O)[C@H](CCCCN)N1C(=O)CSCC(=O)N[C@@H](Cc2ccccc2)C1=O (stereo in doubt) | 66
7 | CC(C)CCNC(=O)C(Cc1c[nH]c2ccccc12)NC(=O)[C@H](CCCCN)N1C(=O)[C@H](Cc2ccccc2)NCC(=O)N[C@@H](Cc2ccccc2)C1=O (stereo in doubt) | 52

Biological target: T1, Renin (Homo sapiens)
Test: Percent inhibition against human renin at the concentration of 10 uM

Row | SMILES | inhibition [%]
8 | CC(C)CCNC(=O)C(Cc1c[nH]c2ccccc12)NC(=O)[C@H](CCCCN)N1C(=O)CCC(=O)N[C@@H](Cc2ccccc2)C1=O (stereo in doubt) | 53
9 | CC[C@H](C)[C@@H]1NCC(=O)N([C@@H](CCCCN)C(=O)NC(Cc2c[nH]c3ccccc23)C(=O)NCCC(C)C)C(=O)[C@H](Cc2ccccc2)NC1=O (stereo in doubt) | 45
10 | CC[C@@H](C)[C@@H]1NCC(=O)N[C@@H](Cc2ccccc2)C(=O)N([C@@H](CCCCN)C(=O)NC(Cc2c[nH]c3ccccc23)C(=O)NCCC(C)C)C1=O (stereo in doubt) | 58

Biological target: T2, Renin (Homo sapiens, UniProt P00797)
T2 sequence (P00797 whole entry): T1 sequence (whole entry)
Test: Inhibition of human renin

Row | SMILES | IC50 [µM]
11 | CC(C)CCNC(=O)C(Cc1c[nH]c2ccccc12)NC(=O)[C@H](CCCCN)N1C(=O)C(c2ccccc2)CCC(=O)N[C@@H](Cc2ccccc2)C1=O (stereo in doubt) | 1.5
12 | CC(C)CCNC(=O)C(Cc1c[nH]c2ccccc12)NC(=O)[C@H](CCCCN)N1C(=O)COCC(=O)N[C@@H](Cc2ccccc2)C1=O (stereo in doubt) | 2.3
13 | CC(C)CCNC(=O)C(Cc1c[nH]c2ccccc12)NC(=O)[C@H](CCCCN)N1C(=O)CN[C@@H](Cc2ccccc2)C(=O)N[C@@H](Cc2ccccc2)C1=O (stereo in doubt) | 0.75
14 | CC(C)CCNC(=O)C(Cc1c[nH]c2ccccc12)NC(=O)[C@H](CCCCN)N1C(=O)CN[C@H](Cc2ccccc2)C(=O)N[C@@H](Cc2ccccc2)C1=O (stereo in doubt) | 2.74
15 | COC(=O)[C@H](CC(C)C)NC(=O)C(Cc1c[nH]c2ccccc12)NC(=O)[C@H](CSCNC(C)=O)NC(=O)[C@H](Cc1ccccc1)NC(=O)OC(C)(C)C (stereo in doubt) | 40
16 | CC(C)CC(C)CNC(=O)C(Cc1c[nH]c2ccccc12)NC(=O)[C@H](CCCCN)N1C(=O)CC(C)CC(=O)N[C@@H](Cc2ccccc2)C1=O (stereo in doubt) | 0.24
17 | CCC(C)CNC(=O)C(Cc1c[nH]c2ccccc12)NC(=O)[C@H](CCCCN)N1C(=O)[C@H](Cc2ccccc2)NC(=O)CCC(C)(C)C1=O (stereo in doubt) | 1.4
18 | COC(=O)[C@H](CC(C)C)NC(=O)C(Cc1c[nH]c2ccccc12)NC(=O)[C@H](CCCCN)N1C(=O)CC[C@H](NC(=O)OCc2ccccc2)C(=O)N[C@@H](Cc2ccccc2)C1=O (stereo in doubt) | 3.2
19 | COC(=O)[C@H](CC(C)C)NC(=O)C(Cc1c[nH]c2ccccc12)NC(=O)[C@H](CCCCN)NC(=O)[C@H](Cc1ccccc1)NC(=O)OCc1ccccc1 (stereo in doubt) | 31
